Results from ChEMBL document CHEMBL1781947, “Structure-activity studies on the nociceptin/orphanin FQ receptor antagonist 1-benzyl-N-{3-[spiroisobenzofuran-1(3H),4'-piperidin-1-yl]propyl} pyrrolidine-2-carboxamide” (Bioorg Med Chem, 2009).
The source made the active and inactive calls.

Experiments:
Nociceptin receptor [1] = molecular target: T1, Nociceptin receptor (Homo sapiens, UniProt P41146); experiment: Displacement of [3H]N/OFQ from human recombinant NOP receptor expressed in CHO cells; format: cell-based
Procedure, shortened: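 Membranes from CHO cells expressing human NOP, prepared in 50 mM Tris-HCl, 5 mM Mg2+ pH 7.4. Incubation: 5 µg protein, ~200 pM [3H]N/OFQ, 10 µM peptidase inhibitors (amastatin, bestatin, captopril, phosphoramidon), 0.5% BSA, increasing competitor concentrations, 1 h at room temperature. Nonspecific binding defined with 1 µM unlabeled N/OFQ. Filtration onto 0.5% PEI-soaked GF/B filters; pKi reported.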

Mus musculus [2] = experiment: Effect on N/OFQ-induced antinociceptive activity in Swiss albino mouse at 1 mg/kg, ip administered 30 mins before 1 nmol, it N/OFQ challenge by tail withdrawal latency test; format: functional, organism-based; set-up: dose 1 mg/kg
Mus musculus [3] = experiment: Effect on N/OFQ-induced pronociciceptive activity in Swiss albino mouse at 1 mg/kg, ip administered 30 mins before 1 nmol, icv N/OFQ challenge by tail withdrawal latency test; format: functional, organism-based; set-up: dose 1 mg/kg
Mus musculus [4] = experiment: Effect on N/OFQ-induced antinociceptive activity in Swiss albino mouse at 10 mg/kg, ip administered 30 mins before 1 nmol, it N/OFQ challenge by tail withdrawal latency test; format: functional, organism-based; set-up: dose 10 mg/kg
Procedure, shortened: (§1)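 Male Swiss albino mice (25–30 g), distal half of the tail dipped in 48 °C water, 20 s cutoff, observer blind to treatment. Test agent 10 mg/kg ip in 2% DMSO/10% encapsin, 30 min before 1 nmol N/OFQ or saline given icv (2 µl) or i.t. (5 µl). Latency read before and 5, 15, 30 and 60 min after injection. Four mice per group, repeated four times (n=16).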

Mus musculus [5] = experiment: Effect on N/OFQ-induced pronociciceptive activity in Swiss albino mouse at 10 mg/kg, ip administered 30 mins before 1 nmol, icv N/OFQ challenge by tail withdrawal latency test; format: functional, organism-based; set-up: dose 10 mg/kg; procedure, shortened: as §1
Nociceptin receptor [6] = molecular target: T1, Nociceptin receptor; experiment: Antagonist activity at human recombinant NOP expressed in expressed on CHO cells co-expressing Galphaqi5 chimeric protein assessed as inhibition of NOPN/OFQ-stimulated calcium mobilization; format: functional, cell-based
Procedure, shortened: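 CHO cells stably co-expressing hNOP and Gαqi5, 40,000 cells/well, loaded 24 h later with Fluo-4 AM 3 µM, probenecid 2.5 mM, pluronic 0.01% for 30 min at 37 °C. Assay buffer HBSS/20 mM HEPES with probenecid and Brilliant Black. Fluorescence read at room temperature. Antagonist inhibition of 10 nM N/OFQ response. pKb derived from IC50 via the Kb equation. Four experiments in duplicate.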

Nociceptin receptor [7] = molecular target: Nociceptin receptor (Mus musculus, UniProt P35377); experiment: Antagonist activity at nociceptin receptor in Swiss mouse vas deferens assessed as inhibition of electrically evoked twitches; format: functional, tissue-based; settings: read-out: pA2 (converted)
Procedure, shortened: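 Vas deferens from male Swiss mice (30–35 g), field-stimulated with supramaximal 1 ms pulses at 0.05 Hz. Twitches recorded isotonically after 60 min equilibration. Cumulative N/OFQ curves run in 0.5 log steps, without or with antagonist pre-incubated 15 min. pA2 from Schild analysis. At least four experiments.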

Mu-type opioid receptor [8] = molecular target: T2, Mu-type opioid receptor (Homo sapiens, UniProt P35372); experiment: Displacement of [3H]DPN from human recombinant mu-type opioid receptor expressed in CHO cell membranes; format: cell-based
[9] = molecular target: Nociceptin receptor (Rattus norvegicus) (UniProt P35370); settings: Sprague-Dawley, Vas deferens
Mu-type opioid receptor [10] = molecular target: T2, Mu-type opioid receptor; settings: CHO
[11] = molecular target: T3, Kappa-type opioid receptor (Homo sapiens, UniProt P41145); settings: CHO
[12] = molecular target: T4, Delta-type opioid receptor (Homo sapiens, UniProt P41143); settings: CHO
[13] = molecular target: T3, Kappa-type opioid receptor; experiment: Displacement of [3H]DPN from human recombinant kappa-type opioid receptor expressed in CHO cell membranes; format: cell-based
[14] = molecular target: Nociceptin receptor (Cavia porcellus) (UniProt P47748); settings: Albino, Ileum
[15] = molecular target: T4, Delta-type opioid receptor; experiment: Displacement of [3H]DPN from human recombinant delta-type opioid receptor expressed in CHO cell membranes
Procedure, shortened: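 CHO membranes expressing human DOP (25 µg protein) incubated 1 h at room temperature in 50 mM Tris-HCl pH 7.4, 0.5% BSA, ~0.7 nM [3H]diprenorphine with increasing test concentrations. Filtration through PEI-soaked GF/B filters, scintillation counting. Four separate experiments.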

Nociceptin receptor [16] = molecular target: T1, Nociceptin receptor; experiment: Antagonist activity at human recombinant NOP expressed in CHO cells by [35S]GTPgammaS binding assay; format: functional, cell-based; settings: read-out: pA2 (converted)
Procedure, shortened: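 Membranes from CHO cells stably expressing human NOP, prepared in 50 mM Tris-HCl, 0.2 mM EGTA pH 7.4; 20 µg protein with MgCl2 1 mM, NaCl 100 mM, bacitracin 0.15 mM, peptidase inhibitors, GDP 100 µM, ~150 pM [35S]GTPγS. Antagonist preincubated 15 min at 30 °C, then N/OFQ concentration-response 1 h at 30 °C; filtration without PEI. pA2 from Schild analysis.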

T1 sequence (P41146 whole entry): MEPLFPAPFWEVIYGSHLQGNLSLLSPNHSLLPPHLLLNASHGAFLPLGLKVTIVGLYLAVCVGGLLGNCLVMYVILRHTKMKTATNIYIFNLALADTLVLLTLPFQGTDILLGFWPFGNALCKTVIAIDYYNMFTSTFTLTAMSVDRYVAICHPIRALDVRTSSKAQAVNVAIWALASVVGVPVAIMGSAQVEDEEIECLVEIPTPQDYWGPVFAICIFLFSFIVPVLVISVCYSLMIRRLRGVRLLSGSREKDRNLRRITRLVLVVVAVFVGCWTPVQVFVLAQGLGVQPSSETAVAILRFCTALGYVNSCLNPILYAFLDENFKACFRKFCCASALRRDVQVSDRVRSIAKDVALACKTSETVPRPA
T2 sequence (P35372 whole entry): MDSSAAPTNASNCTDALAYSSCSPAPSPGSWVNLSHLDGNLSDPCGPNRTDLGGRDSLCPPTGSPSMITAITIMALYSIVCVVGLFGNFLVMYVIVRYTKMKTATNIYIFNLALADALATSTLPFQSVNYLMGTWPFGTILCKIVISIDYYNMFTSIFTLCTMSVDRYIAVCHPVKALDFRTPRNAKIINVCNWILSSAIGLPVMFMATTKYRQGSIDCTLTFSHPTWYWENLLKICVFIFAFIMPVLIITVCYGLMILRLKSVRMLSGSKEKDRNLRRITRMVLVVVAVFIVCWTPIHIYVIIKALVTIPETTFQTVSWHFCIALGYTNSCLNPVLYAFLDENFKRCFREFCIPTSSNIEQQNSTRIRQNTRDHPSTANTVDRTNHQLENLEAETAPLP
Nociceptin receptor (Mus musculus, UniProt P35377), sequence (P35377 whole entry): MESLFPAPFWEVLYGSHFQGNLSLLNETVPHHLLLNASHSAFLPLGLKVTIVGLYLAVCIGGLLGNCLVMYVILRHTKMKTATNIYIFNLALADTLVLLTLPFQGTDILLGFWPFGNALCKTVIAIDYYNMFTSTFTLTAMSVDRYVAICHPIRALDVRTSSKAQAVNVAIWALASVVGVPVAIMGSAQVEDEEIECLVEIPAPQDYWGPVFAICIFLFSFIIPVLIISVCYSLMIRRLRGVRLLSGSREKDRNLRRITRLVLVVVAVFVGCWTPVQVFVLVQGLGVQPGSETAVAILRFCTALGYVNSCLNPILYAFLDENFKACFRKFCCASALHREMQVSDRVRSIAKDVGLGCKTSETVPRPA
T3 sequence (P41145 whole entry): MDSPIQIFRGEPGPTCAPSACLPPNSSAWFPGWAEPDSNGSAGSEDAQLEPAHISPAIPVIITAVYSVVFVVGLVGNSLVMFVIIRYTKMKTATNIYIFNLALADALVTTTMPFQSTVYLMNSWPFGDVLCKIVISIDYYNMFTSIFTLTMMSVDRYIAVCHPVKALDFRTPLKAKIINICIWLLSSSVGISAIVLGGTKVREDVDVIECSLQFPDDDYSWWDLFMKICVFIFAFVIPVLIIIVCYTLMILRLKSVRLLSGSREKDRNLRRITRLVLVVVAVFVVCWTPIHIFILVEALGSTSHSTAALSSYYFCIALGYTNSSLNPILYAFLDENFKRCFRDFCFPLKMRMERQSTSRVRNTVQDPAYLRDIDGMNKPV
T4 sequence (P41143 whole entry): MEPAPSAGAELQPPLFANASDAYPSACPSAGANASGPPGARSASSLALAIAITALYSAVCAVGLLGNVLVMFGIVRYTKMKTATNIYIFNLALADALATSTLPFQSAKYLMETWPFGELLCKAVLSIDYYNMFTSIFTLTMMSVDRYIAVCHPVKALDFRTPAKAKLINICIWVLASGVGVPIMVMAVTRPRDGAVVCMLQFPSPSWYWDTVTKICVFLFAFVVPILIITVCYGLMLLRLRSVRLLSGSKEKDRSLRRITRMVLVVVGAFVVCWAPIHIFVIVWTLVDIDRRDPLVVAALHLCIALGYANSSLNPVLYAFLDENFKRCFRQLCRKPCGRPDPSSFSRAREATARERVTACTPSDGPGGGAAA
Nociceptin receptor (Cavia porcellus), sequence (P47748 whole entry): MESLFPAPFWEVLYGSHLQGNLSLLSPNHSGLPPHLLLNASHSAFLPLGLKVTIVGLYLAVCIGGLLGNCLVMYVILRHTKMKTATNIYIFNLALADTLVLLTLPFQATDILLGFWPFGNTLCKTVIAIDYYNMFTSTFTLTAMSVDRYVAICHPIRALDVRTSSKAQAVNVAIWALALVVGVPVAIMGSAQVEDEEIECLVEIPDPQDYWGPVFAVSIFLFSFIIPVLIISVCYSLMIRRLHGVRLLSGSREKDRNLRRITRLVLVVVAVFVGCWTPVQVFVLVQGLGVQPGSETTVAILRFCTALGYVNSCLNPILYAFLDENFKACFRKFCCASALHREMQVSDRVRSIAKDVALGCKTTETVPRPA
Nociceptin receptor (Rattus norvegicus), sequence (P35370 whole entry): as the sequence (P35377 whole entry) above, with F9Y, A335S counted along it

`N[C@H](Cc1ccccc1)C(=O)NCCCN1CCC2(CC1)OCc1ccccc12` gave a Ki (Nociceptin receptor [1]) of 58.9 nM.
In the case of `O=C(NCCCN1CCC(c2c(Cl)cccc2Cl)CC1)[C@@H]1CCCN1Cc1ccccc1`, the Ki (Nociceptin receptor [1]) is reported as 83.2 nM.
Compound `O=C(CNCc1ccccc1)NCCCN1CCC2(CC1)OCc1ccccc12` has a Ki (Nociceptin receptor [1]) of 60.3 nM.
`O=C(OCCCN1CCC2(CC1)OCc1ccccc12)[C@H]1CCCN1Cc1ccccc1` was tested, and the Ki (Nociceptin receptor [1]) was 107 nM.
With `Cc1cccc2c1CC[C@H](CN1CCC(c3c(Cl)cccc3Cl)CC1)C[C@@H]2O` the Activity (Mus musculus [2]) was “Active” and the Activity (Mus musculus [3]) was “Active”.
`C(=C[C@H]1CCCN1Cc1ccccc1)CCCN1CCC2(CC1)NCc1ccccc12` gave a Ki (Nociceptin receptor [1]) of over 10000 nM.
`c1ccc(CN2CCC[C@@H]2COCCCN2CCC3(CC2)OCc2ccccc23)cc1` gave a Ki (Nociceptin receptor [1]) of 158 nM.
For `c1ccc(CN2CCC[C@@H]2CNCCCN2CCC3(CC2)OCc2ccccc23)cc1`, the Ki (Nociceptin receptor [1]) was 49 nM.
In the case of `O=C(NCCCN1CCC2(CC1)OCc1ccccc12)[C@H]1CCCN1Cc1ccccc1`, the Activity (Mus musculus [4]) is reported as “Active”, the Activity (Mus musculus [5]) is reported as “Active” and the pKb (Nociceptin receptor [6]) is reported as 9.03. The Ki (Nociceptin receptor [1]) was 0.24 nM and the Kb (Nociceptin receptor [7]) was 5.75 nM.
`N[C@@H](Cc1ccccc1)C(=O)NCCCN1CCC2(CC1)OCc1ccccc12` gave a Ki (Nociceptin receptor [1]) of 58.9 nM.
`CN(CCCN1CCC2(CC1)OCc1ccccc12)C(=O)[C@H]1CCCN1Cc1ccccc1` was tested, and the Ki (Nociceptin receptor [1]) was 1150 nM.
With `O=C(NCCCN1CCC(c2c(Cl)cccc2Cl)CC1)[C@H]1CCCN1Cc1ccccc1` the Activity (Mus musculus [4]) was “inactive”, the Activity (Mus musculus [5]) was “inactive” and the pKb (Nociceptin receptor [6]) was 8.47. For the same compound, the Ki (Mu-type opioid receptor [8]) was 191 nM, the pKb [9] was 8.06 and the Ki (Nociceptin receptor [1]) was 0.724 nM. For the same compound, the pKb (Mu-type opioid receptor [10]) was 6.11, the pKb [11] was under 6 and the pKb [12] was under 6. For the same compound, the Kb (Nociceptin receptor [7]) was 10 nM, the Ki [13] was 316 nM and the pKb [14] was 8.84. For the same compound, the Ki [15] was over 1000 nM and the Kb (Nociceptin receptor [16]) was 0.123 nM.
